Columns and labels:
RAW264.7 [1] = assay: Cytotoxicity against mouse RAW264.7 cells assessed as reduction in cell viability at 50 ug/ml after 24 hrs by MTT assay; type: cell-based; conditions: raw264.7, 24 h
RAW264.7 [2] = assay: Cytotoxicity against mouse RAW264.7 cells assessed as reduction in cell viability at 50 ug/ml preincubated for 24 hrs followed by LPS induction measured after 18 hrs by MTT assay; type: cell-based; conditions: raw264.7, 18 h
RAW264.7 [3] = assay: Antiinflammatory activity against mouse RAW264.7 cells assessed as decrease in LPS-stimulated TNFalpa release after 24 hrs by ELISA; type: functional, cell-based
Method in brief: (§1)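 Mouse RAW 264.7 macrophages were stimulated with LPS in the presence of compound, tested at […]. TNF-α and IL-6 were measured in the culture supernatants by ELISA. Cytokine content is expressed as fold of the control group, with control set at 100%. Values are mean ± S.D. of triplicate experiments.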

RAW264.7 [4] = assay: Antiinflammatory activity against mouse RAW264.7 cells assessed as LPS-stimulated TNFalpa release at 50 ug/ml after 24 hrs by ELISA relative to LPS-treated control; type: functional; method in brief: as §1
Mus musculus [5] = assay: Antiinflammatory activity in Kunming mouse assessed as inhibition of xylene-induced ear edema at 12.5 mg/kg, ip pretreated for 30 mins followed by xylene challenge measured after 30 mins relative to control; type: functional
Method in brief: (§2)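 Xylene-induced ear edema in mice. Compounds were given i.p. at 12.5, 25 or 50 mg/kg. Ibuprofen and indomethacin at 50 mg/kg served as reference drugs. Ear edema weight (mg) is reported as mean ± S.D., and percent inhibition is calculated against the untreated control group.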

Mus musculus [6] = assay: Antiinflammatory activity in Kunming mouse assessed as inhibition of xylene-induced ear edema at 25 mg/kg, ip pretreated for 30 mins followed by xylene challenge measured after 30 mins relative to control; type: functional; method in brief: as §2
Mus musculus [7] = assay: Antiinflammatory activity in Kunming mouse assessed as inhibition of xylene-induced ear edema at 50 mg/kg, ip pretreated for 30 mins followed by xylene challenge measured after 30 mins relative to control; type: functional; method in brief: as §2
RAW264.7 [8] = assay: Antiinflammatory activity against mouse RAW264.7 cells assessed as decrease in LPS-stimulated IL-6 release after 24 hrs by ELISA; type: functional, cell-based; method in brief: as §1
RAW264.7 [9] = assay: Antiinflammatory activity against mouse RAW264.7 cells assessed as LPS-stimulated IL6 release at 12.5 ug/ml after 24 hrs by ELISA relative to LPS-treated control; type: functional; method in brief: as §1
RAW264.7 [10] = assay: Antiinflammatory activity against mouse RAW264.7 cells assessed as LPS-stimulated IL6 release at 25 ug/ml after 24 hrs by ELISA relative to LPS-treated control; type: functional; method in brief: as §1
RAW264.7 [11] = assay: Antiinflammatory activity against mouse RAW264.7 cells assessed as LPS-stimulated IL6 release at 50 ug/ml after 24 hrs by ELISA relative to LPS-treated control; type: functional; method in brief: as §1
[12] = target: Mitogen-activated protein kinase 3 (Mus musculus) (UniProt Q63844); assay: Inhibition of ERK phosphorylation in mouse RAW264.7 cells incubated for 24 hrs followed by LPS-stimulation measured after 24 hrs by Western blot method; type: cell-based
Mitogen-activated protein kinase 3 (Mus musculus), sequence (Q63844 whole entry): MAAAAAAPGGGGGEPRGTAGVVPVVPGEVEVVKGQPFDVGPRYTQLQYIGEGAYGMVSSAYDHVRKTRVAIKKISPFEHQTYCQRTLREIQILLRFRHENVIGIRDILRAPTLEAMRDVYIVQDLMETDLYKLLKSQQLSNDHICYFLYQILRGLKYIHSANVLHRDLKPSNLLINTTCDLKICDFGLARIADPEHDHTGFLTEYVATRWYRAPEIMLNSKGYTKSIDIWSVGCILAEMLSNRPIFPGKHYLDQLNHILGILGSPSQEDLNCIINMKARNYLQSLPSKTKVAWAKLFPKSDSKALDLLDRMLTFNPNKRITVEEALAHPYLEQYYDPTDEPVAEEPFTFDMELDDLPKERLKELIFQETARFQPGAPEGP
Method in brief: (§3)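 MAPK protein levels were determined by western blot in LPS-stimulated mouse RAW 264.7 cells. Data are means ± SD, compared with the control and LPS groups.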

[13] = target: MAP kinase p38 (Mus musculus) (UniProt P47811+O08911+Q9WUI1+Q9Z1B7); assay: Inhibition of p38 phosphorylation in mouse RAW264.7 cells incubated for 24 hrs followed by LPS-stimulation measured after 24 hrs by Western blot method; type: cell-based; method in brief: as §3
Mus musculus [14] = species: Mus musculus; assay: Inhibition of LPS-induced NFkappaB activation in mouse RAW264.7 cells assessed as reduction p65 phosphorylation at 12.5 to 50 ug/ml preincubated for 24 hrs followed by LPS-stimulation measured after 24 hrs by Western blot method; type: cell-based
Method in brief: (§4)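 NF-κB activation in LPS-stimulated RAW 264.7 cells was assessed by western blot of phosphorylated p65 and IκB levels. Data are means ± SD, compared with the control and LPS groups.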

Mus musculus [15] = species: Mus musculus; assay: Inhibition of NFkappaB in mouse RAW264.7 cells assessed as decrease in LPS-induced degradation of IkappaB preincubated for 24 hrs followed by LPS-stimulation measured after 24 hrs by Western blot method; type: cell-based; method in brief: as §4
[16] = target: T1, Prostaglandin G/H synthase 2 (Homo sapiens) (UniProt P35354); assay: Inhibition of COX-2 (unknown origin) assessed as protein/GADPH ratio at 50 ug/ml relative to control; set-up: scale not given: the % may be the effect or the level left
T1 sequence (whole entry): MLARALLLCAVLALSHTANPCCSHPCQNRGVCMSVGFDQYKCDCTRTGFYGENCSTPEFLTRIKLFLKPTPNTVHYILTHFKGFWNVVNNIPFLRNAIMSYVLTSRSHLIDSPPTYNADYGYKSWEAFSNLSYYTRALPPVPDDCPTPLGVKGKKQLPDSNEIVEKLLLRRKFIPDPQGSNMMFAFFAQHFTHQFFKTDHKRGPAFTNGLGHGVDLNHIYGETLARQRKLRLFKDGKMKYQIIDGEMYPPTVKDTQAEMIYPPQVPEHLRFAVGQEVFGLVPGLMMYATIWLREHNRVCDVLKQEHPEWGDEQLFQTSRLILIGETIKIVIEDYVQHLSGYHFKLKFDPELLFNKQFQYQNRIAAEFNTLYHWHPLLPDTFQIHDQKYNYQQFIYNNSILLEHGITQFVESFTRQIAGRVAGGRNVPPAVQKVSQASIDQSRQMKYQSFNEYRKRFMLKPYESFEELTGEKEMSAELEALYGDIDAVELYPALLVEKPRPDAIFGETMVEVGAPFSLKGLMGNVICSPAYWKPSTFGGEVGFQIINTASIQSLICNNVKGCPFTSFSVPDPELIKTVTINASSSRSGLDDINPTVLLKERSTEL

Structure (SMILES)	Activity (RAW264.7 [1])	Activity (RAW264.7 [2])	other results
Cc1cccc(Cn2c3cccc4cccc(c43)n3cnnc23)c1	Non-Toxic	Non-Toxic	Activity (RAW264.7 [3]): Dose-dependent effect; Activity (RAW264.7 [4]): 146.24%; inhibition in vivo at 12.5 mg/kg (Mus musculus [5]): 15.7%; inhibition in vivo at 25 mg/kg (Mus musculus [6]): 29.8%; inhibition in vivo at 50 mg/kg (Mus musculus [7]): 42.9%; Activity (RAW264.7 [8]): Dose-dependent effect
CCCCCCCCCn1c2cccc3cccc(c32)n2cnnc12	Toxic	–	–
CCCCCn1c2cccc3cccc(c32)n2cnnc12	–	Non-Toxic	–
Clc1cccc(Cn2c3cccc4cccc(c43)n3cnnc23)c1	Toxic	Toxic	–
Fc1ccccc1Cn1c2cccc3cccc(c32)n2cnnc12	Non-Toxic	Non-Toxic	Activity (RAW264.7 [3]): Dose-dependent effect; Activity (RAW264.7 [4]): 124.87%; Activity (RAW264.7 [9]): 71.8%; Activity (RAW264.7 [10]): 68.23%; Activity (RAW264.7 [11]): 47.21%; inhibition in vivo at 12.5 mg/kg (Mus musculus [5]): 17.2%; inhibition in vivo at 25 mg/kg (Mus musculus [6]): 35%; inhibition in vivo at 50 mg/kg (Mus musculus [7]): 49.3%; inhibition [12]: Dose-dependent effect; inhibition [13]: Dose-dependent effect; inhibition (Mus musculus [14]): Dose-dependent effect; inhibition (Mus musculus [15]): Dose-dependent effect; Activity [16]: 45.2%; Activity (RAW264.7 [8]): Dose-dependent effect
FC(F)(F)c1ccc(Cn2c3cccc4cccc(c43)n3cnnc23)cc1	Toxic	–	–
CCCCCCCCCCn1c2cccc3cccc(c32)n2cnnc12	Toxic	–	–
Fc1ccc(Cn2c3cccc4cccc(c43)n3cnnc23)cc1	Non-Toxic	Non-Toxic	–
c1ccc(Cn2c3cccc4cccc(c43)n3cnnc23)cc1	Non-Toxic	Non-Toxic	–
CCCn1c2cccc3cccc(c32)n2cnnc12	Toxic	–	–
CCCCn1c2cccc3cccc(c32)n2cnnc12	Toxic	Toxic	–
COc1ccc2c(c1)c(CC(=O)O)c(C)n2C(=O)c1ccc(Cl)cc1 [INDOMETHACIN]	–	–	inhibition in vivo at 50 mg/kg (Mus musculus [7]): 49.4%
Clc1ccc(Cn2c3cccc4cccc(c43)n3cnnc23)cc1	Toxic	–	–
CCCCCCCCn1c2cccc3cccc(c32)n2cnnc12	Toxic	Toxic	–
Cc1ccc(Cn2c3cccc4cccc(c43)n3cnnc23)cc1	Toxic	–	–
CC(C)Cc1ccc(C(C)C(=O)O)cc1 (configuration not stated) [IBUPROFEN]	–	–	inhibition in vivo at 50 mg/kg (Mus musculus [7]): 28.1%
Fc1cccc(Cn2c3cccc4cccc(c43)n3cnnc23)c1	Non-Toxic	Non-Toxic	–
Clc1ccccc1Cn1c2cccc3cccc(c32)n2cnnc12	Non-Toxic	Non-Toxic	–
Clc1ccc(Cn2c3cccc4cccc(c43)n3cnnc23)c(Cl)c1	Non-Toxic	Non-Toxic	–
Clc1cccc(Cl)c1Cn1c2cccc3cccc(c32)n2cnnc12	Non-Toxic	Non-Toxic	–
CCCCCCn1c2cccc3cccc(c32)n2cnnc12	Toxic	–	–

Source: ChEMBL document CHEMBL4043186, “Design, synthesis, anti-inflammatory activity, and molecular docking studies of perimidine derivatives containing triazole” (Bioorg Med Chem Lett, 2017)
